Bioassay records (PubChem)
ASAP1 inh: blocks human ASAP1-stimulated Arf1 GTP hydrolysis; GDP FP detection; inhibition, % at 16.5 µM; actives 0.19% (n = 360,000); AID 624377; in the data active = inhibition above about 25%
Target sequence (Q9ULH1 325-724 limits assumed): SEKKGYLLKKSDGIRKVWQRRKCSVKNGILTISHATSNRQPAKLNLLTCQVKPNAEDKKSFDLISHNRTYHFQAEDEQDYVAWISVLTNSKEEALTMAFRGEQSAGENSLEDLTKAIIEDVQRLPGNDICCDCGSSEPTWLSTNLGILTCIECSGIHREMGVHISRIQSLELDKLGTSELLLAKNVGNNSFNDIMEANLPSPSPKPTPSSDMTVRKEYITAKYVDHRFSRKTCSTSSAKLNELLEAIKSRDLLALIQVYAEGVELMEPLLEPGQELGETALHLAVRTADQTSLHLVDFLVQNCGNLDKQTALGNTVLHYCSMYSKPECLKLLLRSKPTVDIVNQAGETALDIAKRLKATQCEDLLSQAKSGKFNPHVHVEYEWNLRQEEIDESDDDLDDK
TCR-CD3 inh: inhibitors of human TCR-CD3 interaction; TAMRA-labeled TCR probe fluorescence, biochemical; inhibition, % at 9.4 µM; actives 0.37% (n = 360,000); AID 651800; in the data active = inhibition above about 19%;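 note: recombinant mutant TCR 2C K166C tagged with TAMRA read by polarization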
LEDGF integ inh: blocks HIV-1 LEDGF/p75-dependent DNA integration | TR-FRET IN-LEDGF/p75 DNA integration, Eu/Cy5 | inhibition, % at 3.7 µM | actives 0.64% (n = 370,000);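 active = inhibition above the screen-wide mean plus 3 SD, cut at about 13% in these data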;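 note: signal is the Cy5 over europium emission ratio at 671 and 618 nm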
MBD2 inh: blocks human MBD2 binding to methylated DNA | Q9UBB5 | inhibition, % at 4.4 µM | actives 0.31% (n = 370,000) | TR-FRET, MBD2 binding to methylated oligonucleotide | AID 686964; in the data active = inhibition above about 13%
ARFGAP1 inh: inhibitors of rat ARFGAP1. Q62848. Arfgap1-stimulated ARF1 GTP hydrolysis, GDP FP detection. inhibition, % at 16.5 µM. actives 0.26% (n = 360,000). AID 651572;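 active = inhibition above a per-plate limit, mean inhibition of low control wells plus 3 SD, cut at about 25% in these data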
Target sequence (Q62848 1-136 limits assumed): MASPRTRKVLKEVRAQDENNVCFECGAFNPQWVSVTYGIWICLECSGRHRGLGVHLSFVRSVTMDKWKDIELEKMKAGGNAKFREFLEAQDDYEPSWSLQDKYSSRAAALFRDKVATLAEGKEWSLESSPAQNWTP
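System: truncated rat Arfgap1 GAP domain / Medium: HEPES-based buffer, pH 7.5 / Also added: N-terminally truncated human ARF1-GTP substrate / Incubation: enzyme reaction 120 min at 25 °C after 20 min preincubation / Measured by: FP of antibody-bound GDP Alexa 633 tracer, ex 620/em 688 nm / Replicates: singlicate, each compound tested once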
UHRF1 binding: UHRF1 methyl-DNA binding inhibition. UHRF1 binding to methylated oligo, TR-FRET. actives 0.75% (n = 370,000). AID 687016. inhibition, % at 4.4 µM. Q96T88;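 note: UHRF1 SRA domain binding a hemimethylated CpG hairpin DNA probe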
UHRF1 DNA bind: counter-screen for MBD2 inhibitors: human UHRF1 methylated DNA binding inhibitors. AID 720530. inhibition, % at 4.4 µM. shares compounds with MBD2 inh. UHRF1 binding to methylated oligonucleotide, TR-FRET. actives 25% (n = 1,000);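 note: UHRF1 SRA domain binding a labeled hemimethylated CpG hairpin DNA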
MBD2 confirm: confirmation of human MBD2-DBD methylated oligonucleotide binding inhibitors; TR-FRET MBD2-DBD binding to methylated oligonucleotide; actives 26% (n = 1,000); AID 720531; inhibition, % at 4.4 µM; shares compounds with MBD2 inh; in the data active = inhibition above about 14%
A number is an active result; . = inactive; / = no result shown. Only some compounds are listed: those with a hit (about 2% of all), similar ones and a draw of the others. Cut-off read from the data, not from the text of the source, unless noted: active = inhibition above about 21%; inactive = the rest.

SMILES	ASAP1 inh	TCR-CD3 inh	LEDGF integ inh	MBD2 inh	ARFGAP1 inh	UHRF1 binding	UHRF1 DNA bind	MBD2 confirm
CCn1c(CNC(=O)c2ccco2)nnc1SCC(=O)Nc1cc(F)ccc1C	.	.	.	.	.	.	/	/
Cn1c(SCC(=O)Nc2nc3c(s2)CCCC3)nnc1-c1ccccc1	.	.	.	.	.	.	/	/
O=Cc1ccc(N2CCN(S(=O)(=O)c3ccc4c(c3)CC(=O)N4)CC2)cc1	.	.	24	15	.	.	.	.
O=C(Nc1ccc(F)cc1)C(=O)C1C(=O)Nc2ccccc21 (stereo not given)	.	.	.	.	.	.	/	/
COc1ccc(OC)c2nc3c(C(=O)NCCN(C)C)cccc3nc12	.	.	.	53	.	56	71	63
COc1ccc(C(=O)N(CC(=O)NC(C)(C)C)c2ccc3c(c2)OCCO3)cc1OC	.	.	.	16	.	.	.	.
COc1ccc(C(CC(=O)N2CCOCC2)C(C)C)cc1 (stereo not given)	.	.	.	15	.	23	.	.
CN(Cc1ccccc1N1CCCC1)C(=O)c1cc2cc(Cl)ccc2o1	.	.	.	31	.	.	.	.
NNC(=O)Cn1c2ccccc2c2ccccc21	.	.	.	14	.	.	.	.
CC1CCCC(NC(=O)CCCCCn2c(=S)[nH]c3ccsc3c2=O)C1C (stereo not given)	.	.	.	.	.	.	/	/
O=c1ccc2[n+]([O-])c3ccc(O)cc3oc-2c1	.	/	61	28	.	78	73	31
CC1=NNC(=O)C1CCC(=O)N/N=C/c1ccccc1 (stereo not given)	.	.	.	27	.	.	.	.
CC(Sc1nnc(CN2CCCC2)n1Cc1ccccc1)C(=O)Nc1ccccc1 (stereo not given)	.	.	.	34	.	.	.	.
CCN(CC)CCCNc1nc2cc(OC)c(OC)cc2c2nc(-c3cccnc3)nn12	.	.	.	69	.	68	81	78
O=C(CCNS(=O)(=O)c1ccc(F)cc1)N1CCN(c2ncccn2)CC1	.	.	.	.	.	.	/	/
CCN(CC)CCCNc1nc2cc(OC)c(OC)cc2c2nc(-c3ccccc3)nn12	.	.	.	35	.	35	56	57
Cc1nn(-c2ccccc2)c(Cl)c1/C=N/NC(=O)c1cccnc1	.	.	.	.	.	.	/	/
CC(C)NC(=O)N(C)C[C@@H]1Oc2c(NS(=O)(=O)c3ccccc3)cccc2C(=O)N([C@@H](C)CO)C[C@@H]1C	.	.	.	.	.	.	/	/
COc1ccc(-c2nnn(CCC(=O)O)n2)cc1	.	.	.	36	.	.	.	.
CCc1nnc(NC(=O)CSc2nnc(CNC(=O)c3ccccc3)o2)s1	.	.	.	22	.	.	.	.
O=C(OCC1OC(n2ncc(=O)[nH]c2=O)C(OC(=O)c2ccccc2)C1OC(=O)c1ccccc1)c1ccccc1 (stereo not given)	.	.	.	28	.	.	.	.
O=C1C=C(c2ccoc2)N2CCC[C@H]2C1	.	.	.	36	.	.	.	.
Cc1cccc2cc(C(c3nnnn3CC3CCCO3)N3CCCc4ccccc43)c(=O)[nH]c12 (stereo not given)	.	.	.	18	.	.	.	.
O=C(COc1ccc2ccccc2c1Br)Nn1cnnc1	.	.	.	19	.	.	.	.
C=CCn1c(SCC(=O)OC(C)C)nnc1-c1ccc(C)cc1	/	/	.	14	/	.	.	.
SMILES	ASAP1 inh	TCR-CD3 inh	LEDGF integ inh	MBD2 inh	ARFGAP1 inh	UHRF1 binding	UHRF1 DNA bind	MBD2 confirm
COc1ccc(NS(=O)(=O)c2cccc(C(=O)N/N=C/c3cn(-c4ccccc4)nc3-c3ccccc3)c2)cc1	.	.	.	.	.	.	/	/
COc1ccc(C2C(C(=O)Nc3ccc(C)c(C)c3)CCC(=O)N2c2ccc(OC)cc2)cc1 (stereo not given)	/	/	.	.	/	.	/	/
COc1ccccc1CCn1cnc(-c2cccc(F)c2)c1CC(C)C	.	.	.	.	.	.	/	/
CC1(C(=O)NS(=O)(=O)C2CC2)CCN(C(=O)c2ccccc2F)C1 (stereo not given)	.	.	.	.	.	.	/	/
O=C(O)Cn1c2ccccc2c2ccccc21	.	.	.	.	.	.	/	/
CNS(=O)(=O)c1cc(NC(C)=O)c(C)cc1C	.	.	.	.	.	.	/	/
CCCCOc1ccc(S(=O)(=O)NC(=O)C2(C)CCN2C(=O)CCc2ccccc2)cc1 (stereo not given)	.	.	.	.	.	.	/	/
O=C(CSc1nnc(-c2ccccn2)n1Cc1ccco1)Nc1ccc(Oc2ccccc2)cc1	/	/	.	.	/	.	/	/
COc1ccc(Cn2c(CCC(=O)NCCC(C)C)nc3ncccc3c2=O)cc1	.	.	.	.	.	.	/	/
CN(C)CCNC(=O)c1cccc2nc3cccc(F)c3nc12	.	.	.	35	.	23	35	37
O=C(OCc1cc(=O)n2c(n1)sc1ccccc12)c1cccc(O)c1	.	.	.	13	.	.	21	18
COCCCNC(=O)c1cc2c(=O)n3cccc(C)c3nc2n(C(C)C)c1=N	.	.	.	14	.	22	.	.
O=C(Cc1coc2cc3c(cc12)CCC3)OCc1cc(=O)n2c(n1)sc1ccccc12	.	.	.	16	.	.	.	14
O=C(NCc1ccccc1Br)c1ccncc1	.	.	.	.	.	.	/	/
O=C(CC1C(=O)NCCN1Cc1c(F)cccc1Cl)NCCC1=CCCCC1 (stereo not given)	.	.	.	.	.	.	/	/
C/C=C/c1ccc2c(c1)O[C@H](CN(C)C(=O)NC1CCCC1)[C@H](C)CN([C@H](C)CO)S2(=O)=O	.	.	.	.	.	.	/	/
CC(C)Cn1c(N)c(C(=O)COC(=O)Cc2cccc(C(F)(F)F)c2)c(=O)n(C)c1=O	.	.	.	.	.	.	/	/
COc1ccc(S(=O)(=O)N2CCN(C(=O)c3cc4c(s3)CCC4)CC2)cc1	.	.	.	22	.	46	46	43
CCOc1cc(/C=N/n2cnnc2)ccc1OS(=O)(=O)c1ccc(C)cc1	.	.	.	14	.	.	.	.
CC1=NN(c2ccccc2)C(=O)/C1=C/N(C)C	.	.	.	.	.	.	/	/
Cc1ccc(F)c(CNC(=O)C2CCC(=O)N(CCCN3CCCC3=O)C2)c1F (stereo not given)	.	.	.	.	.	.	/	/
COc1ccc(-n2nnnc2-c2ccc(S(C)(=O)=O)cc2Cl)cc1	.	.	.	13	.	24	.	.
O=C(O)C1CCCCC1C(=O)Nc1cccc(Br)c1 (stereo not given)	.	.	.	40	.	67	63	41
